Measured values from ChEMBL document CHEMBL2062398, “De novo peptide design with C3a receptor agonist and antagonist activities: theoretical predictions and experimental validation” (J Med Chem, 2012).
Active and inactive are the calls of the source. The rule behind the calls is not given here.

What was measured:
[1] = biological target: T1, C3a anaphylatoxin chemotactic receptor (Homo sapiens) (UniProt Q16581); test: Agonist activity at human C3a receptor expressed in RBL-2H3 cells assessed as beta-hexosaminidase activity in cell supernatant by degranulation assay relative to recombinant human C3a; format: functional, cell-based
T1 sequence (whole entry): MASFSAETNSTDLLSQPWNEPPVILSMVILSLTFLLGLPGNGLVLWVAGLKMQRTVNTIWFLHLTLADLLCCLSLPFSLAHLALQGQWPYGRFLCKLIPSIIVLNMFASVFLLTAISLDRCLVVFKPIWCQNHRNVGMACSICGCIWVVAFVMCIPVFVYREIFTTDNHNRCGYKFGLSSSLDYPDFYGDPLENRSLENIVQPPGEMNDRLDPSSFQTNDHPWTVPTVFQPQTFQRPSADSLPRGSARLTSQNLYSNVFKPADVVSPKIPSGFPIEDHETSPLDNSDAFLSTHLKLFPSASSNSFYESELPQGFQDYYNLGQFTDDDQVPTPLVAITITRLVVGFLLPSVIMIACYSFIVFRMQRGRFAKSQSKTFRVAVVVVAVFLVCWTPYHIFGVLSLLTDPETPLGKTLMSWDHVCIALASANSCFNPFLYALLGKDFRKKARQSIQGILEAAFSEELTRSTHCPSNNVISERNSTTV
Summary of the method: (§1)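 Transfected RBL-2H3 cells kept in DMEM, 10% FCS, 400 mg/liter G-418, 37°C, 5% CO2. Degranulation read as β-hexosaminidase activity in supernatant. Secretion expressed as percent of maximal response to 200 nM recombinant human C3a or 10 nM FLPLAR. EC50, calculated maximum and SEM from iterative curve fitting.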

[2] = biological target: T2, C5a anaphylatoxin chemotactic receptor 1 (Homo sapiens) (UniProt P21730); test: Agonist activity at human C5a receptor expressed in RBL-2H3 cells assessed as beta-hexosaminidase activity in cell supernatant up to 1 uM by degranulation assay; format: functional, cell-based
T2 sequence (whole entry): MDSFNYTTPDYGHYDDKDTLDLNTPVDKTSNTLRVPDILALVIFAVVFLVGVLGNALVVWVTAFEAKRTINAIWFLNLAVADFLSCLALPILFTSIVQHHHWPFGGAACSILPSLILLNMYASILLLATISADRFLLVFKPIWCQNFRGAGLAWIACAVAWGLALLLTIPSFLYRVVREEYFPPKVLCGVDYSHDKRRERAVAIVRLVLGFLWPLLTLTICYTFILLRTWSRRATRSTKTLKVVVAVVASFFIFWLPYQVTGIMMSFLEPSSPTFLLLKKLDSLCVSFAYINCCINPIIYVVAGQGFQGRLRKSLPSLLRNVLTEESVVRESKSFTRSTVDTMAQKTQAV
Summary of the method: (§2)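 Human C5aR-transfected RBL-2H3 cells were tested with peptides up to 1 μM. In the agonist mode, β-hexosaminidase secretion was taken relative to 200 nM human C5a. In the antagonist mode, cells were pretreated with peptide for 10 min before C5a was added.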

[3] = biological target: T2, C5a anaphylatoxin chemotactic receptor 1 (Homo sapiens); test: Antagonist activity at human C5a receptor expressed in RBL-2H3 cells assessed as beta-hexosaminidase activity in cell supernatant up to 1 uM compound preincubated for 10 mins by degranulation assay; format: functional, cell-based; summary of the method: as §2
[4] = biological target: T1, C3a anaphylatoxin chemotactic receptor (Homo sapiens); test: Antagonist activity at human C3a receptor expressed in RBL-2H3 cells assessed as inhibition of FLPLAR-induced beta-hexosaminidase activity in cell supernatant measuring minimum receptor activity compound preincubated for 10 mins by degranulation assay; format: functional, cell-based; set-up: scale not given: the % may be the effect or the level left
Summary of the method: (§3)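 RBL-2H3 cells expressing human C3aR (DMEM, 10% FCS, G-418, 37°C) were pretreated with peptide for 10 min before 200 nM recombinant human C3a or 10 nM FLPLAR was added. β-Hexosaminidase release in supernatant was measured as percent of the agonist-alone response. IC50, calculated minimum and SEM came from iterative curve fitting.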

[5] = biological target: T1, C3a anaphylatoxin chemotactic receptor (Homo sapiens); test: Agonist activity at human C3a receptor expressed in RBL-2H3 cells assessed as beta-hexosaminidase activity in cell supernatant by degranulation assay relative to FLPLAR; format: functional, cell-based; summary of the method: as §1
[6] = biological target: T1, C3a anaphylatoxin chemotactic receptor (Homo sapiens); test: Antagonist activity at human C3a receptor expressed in RBL-2H3 cells assessed as inhibition of human recombinant C3a -induced beta-hexosaminidase activity in cell supernatant measuring minimum receptor activity compound preincubated for 10 mins by degranulation assay; format: functional, cell-based; set-up: scale not given: the % may be the effect or the level left; summary of the method: as §3
[7] = biological target: T3, C3a anaphylatoxin chemotactic receptor (Homo sapiens, UniProt Q16581); test: Agonist activity at human C3a receptor expressed in RBL-2H3 cells assessed as beta-hexosaminidase activity in cell supernatant by degranulation assay; format: functional, cell-based
T3 sequence (Q16581 whole entry): T1 sequence (whole entry)
Summary of the method: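 Degranulation read as β-hexosaminidase activity in supernatant. Secretion expressed as percent of maximal response to 200 nM recombinant human C3a or 10 nM FLPLAR. EC50, calculated maximum and SEM from iterative curve fitting.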

[8] = biological target: T3, C3a anaphylatoxin chemotactic receptor; test: Antagonist activity at human C3a receptor expressed in RBL-2H3 cells assessed as beta-hexosaminidase activity in cell supernatant compound preincubated for 10 mins by degranulation assay; format: functional, cell-based
[9] = biological target: T1, C3a anaphylatoxin chemotactic receptor (Homo sapiens); test: Agonist activity at C3a receptor in dbcAMP differentiated human U937 cells assessed as increase in intracellular calcium using […] staining by microplate reader relative to FLPLAR; format: functional, cell-based; conditions: U-937
Summary of the method: (§4)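 U937 cells grown in RPMI-1640 with 10% FCS at 37°C, 5% CO2, differentiated 48 h in 1 mM dibutyryl cAMP. Intracellular calcium rise read with Fluo-4 dye on a plate reader.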

[10] = biological target: T3, C3a anaphylatoxin chemotactic receptor; test: Agonist activity at C3a receptor in dbcAMP differentiated human U937 cells assessed as increase in intracellular calcium using […] staining by microplate reader; format: functional, cell-based, U-937; summary of the method: as §4

Row | Substance | Emax [1] | Activity [2] | Activity [3] | Activity [4] | Emax [5] | Activity [6] | EC50 [7] | IC50 [8] | Emax [9] | EC50 [10]
1 | Ac-WWDRRWRASKLGLAR-OH | 14% | inactive | inactive | 48% | 14% | 24% |  |  |  | 
2 | Ac-WWERRWRASKLGLAR-OH | 22% | inactive | inactive | 61% | 22% | 35% |  |  |  | 
3 | Ac-WWGKKYRASKLGLAR-OH |  | inactive | inactive |  | 38% | 52% |  |  |  | 
4 | Ac-WWRNRWRENRLGLAR-OH | 62% | inactive | inactive | 62.5% |  | 62.5% |  |  |  | 
5 | Ac-WWSRRWRASKLGLAR-OH | 13% | inactive | inactive | 40% | 13% | 40% | 148 nM | 63.1 nM |  | 
6 | Ac-WWTRRWRADKLGLAR-OH | 79% | inactive | inactive | 68% | 79% | 68% | 66.1 nM | 4.57 nM | 74% | 490 nM
7 | Ac-WWTRRWRASKLGLAR-OH | 35% | inactive | inactive | 47% | 35% | 47% | 195 nM | 50.1 nM |  | 
8 | Ac-WWTRRWRGDKLGLAR-OH | 72% | inactive | inactive | 70% | 72% | 70% | 25.1 nM | 9.12 nM | 81% | 794 nM
9 | Ac-WWTRRWRTDKLGLAR-OH [listing 1 of 2 here] |  |  |  |  |  |  | 339 nM | 5.01 nM |  | 
10 | Ac-WWTRRWRTDKLGLAR-OH [listing 2 of 2 here] | 43% | inactive | inactive | 60% | 43% | 60% |  |  |  | 
11 | Ac-WWTRRWRTEKLGLAR-OH [listing 1 of 2 here] |  |  |  |  |  |  | 708 nM | 7.76 nM |  | 
12 | Ac-WWTRRWRTEKLGLAR-OH [listing 2 of 2 here] | 45% | inactive | inactive | 60% | 45% | 60% |  |  |  | 
13 | Ac-WWTRRYRASKLGLAR-OH [listing 1 of 2 here] |  |  |  |  |  |  | 1000 nM | 23.4 nM |  | 
14 | Ac-WWTRRYRASKLGLAR-OH [listing 2 of 2 here] | 29% | inactive | inactive | 42% | 29% | 42% |  |  |  | 
15 | H-WWTRRWRASKLGLAR-OH |  | inactive | inactive | 63% | 37% |  |  |  |  | 
